Measurements: article PMC10585311 (Saudi Pharmaceutical Journal : SPJ, 2023)

Assays:
[1] = test system: brine shrimp nauplii; experiment: Brine shrimp lethality assay; assay type: in vivo; details: for percentage of dead shrimp (deaths): after 24 and 48 h
How it was run: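 Brine shrimp lethality assay. Test compounds were dissolved in DMSO and made up at four levels. Each vial held 5 mL NaCl solution and one of four sample levels (A–D: 4, 8, 16, 32). Each vial received 10 nauplii, with triplicate vials per level. Mortality was scored at each level and averaged as percent.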

[2] = test system: P. aeruginosa; experiment: Disc diffusion antibacterial screening; assay type: cell-based, Pseudomonas aeruginosa; details: P. aeruginosa (G–ve)
How it was run: (§1)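 Disc diffusion on standard nutrient agar as the basal medium. Values are from triplicate experiments. Significance was set at p < 0.05.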

[3] = test system: Aspergillus niger; experiment: Mycelial growth inhibition, poisoned food technique; assay type: cell-based; details: in DMSO (20 μg/μL)
[4] = test system: B. subtilis; experiment: Disc diffusion antibacterial screening; assay type: cell-based, Bacillus subtilis; details: B. subtilis (G + ve)
How it was run: as §1

[5] = test system: S. typhi; experiment: Disc diffusion antibacterial screening; assay type: cell-based, Salmonella typhi; details: S. typhi (G–ve)
How it was run: as §1

[6] = test system: Aspergillus flavus; experiment: Mycelial growth inhibition, poisoned food technique; assay type: cell-based; details: in DMSO (20 μg/μL)
[7] = test system: E. coli; experiment: Disc diffusion antibacterial screening; assay type: cell-based, Escherichia coli; details: E. coli (G–ve)
How it was run: as §1

[8] = test system: S. aureus; experiment: Disc diffusion antibacterial screening; assay type: cell-based; details: S. aureus (G + ve)
How it was run: as §1

[9] = test system: B. cereus; experiment: Disc diffusion antibacterial screening; assay type: cell-based, Bacillus cereus
How it was run: as §1

[10] = test system: tested bacteria; experiment: Disc diffusion antibacterial screening, overall statements; assay type: cell-based
How it was run: as §1

Compound	percentage of dead shrimp (deaths) [1]	Diameter of Inhibition Zones [2]	Percent inhibition of fungal mycelial growth [3]	Diameter of Inhibition Zones [4]	Diameter of Inhibition Zones [5]	Percent inhibition of fungal mycelial growth [6]	Diameter of Inhibition Zones [7]	toxicity to brine shrimp [1]	Diameter of Inhibition Zones [8]	zone of inhibition [9]	antibacterial activity ([10]; all tested bacteria)	inhibitory activity ([10]; tested gram-positive bacteria)
CCCCCCCCCCCCCC(=O)O[C@@H]1[C@@H](OC(=O)CCCCCCCCCCCCC)[C@@H](OC)O[C@H](COC(c2ccccc2)(c2ccccc2)c2ccccc2)[C@H]1OC(=O)CCCCCCCCCCCCC [Compound 4, Methyl 2,3,4-tri-O-myristoyl-6-O-(triphenylmethyl)-α-D-glucopyranoside]	47.64%	8 ± 0.2 mm	31.92%	10 ± 0.3 mm	9 ± 0.5 mm							
CO[C@H]1O[C@H](COC(c2ccccc2)(c2ccccc2)c2ccccc2)[C@@H](O)[C@H](O)[C@H]1O [Compound 2, Methyl 6-O-(triphenylmethyl)-α-D-glucopyranoside]	32.11%	9 ± 0.1 mm	36.43%	8 ± 0.5 mm		33.33%	9 ± 0.2 mm					
C[C@@H]1[C@H](O)[C@@H](C)/C=C/C=C/CC/C=C/C=C/C=C/C=C/C(O[C@H]2O[C@H](C)[C@@H](O)[C@H](N)[C@@H]2O)CC2O[C@](O)(CC(O)C(O)CCC(O)CC(O)CC(O)CC(=O)O[C@H]1C)CC(O)C2C(=O)O (stereo partly drawn) [Nystatin, reference compound]			**66.40 ± 0.05%			**63.10 ± 0.09%						
CCCCCCCCCCCC(=O)O[C@@H]1[C@@H](OC(=O)CCCCCCCCCCC)[C@@H](OC)O[C@H](COC(=O)c2ccc(OC)cc2)[C@H]1OC(=O)CCCCCCCCCCC [Compound 8, Methyl 2,3,4-tri-O-lauroyl-6-O-(4-methoxybenzoyl)-α-D-glucopyranoside]			*66.41 ± 0.37%	9 ± 0.3 mm		*63.31 ± 0.51%	10 ± 0.1 mm	less toxic	11 ± 0.2 mm			
CO[C@H]1O[C@H](COC(c2ccccc2)(c2ccccc2)c2ccccc2)[C@@H](OC(=O)c2ccc(C(C)(C)C)cc2)[C@H](OC(=O)c2ccc(C(C)(C)C)cc2)[C@H]1OC(=O)c1ccc(C(C)(C)C)cc1 [Compound 5, Methyl 2,3,4-tri-O-(4-t-butylbenzoyl)-6-O-(triphenylmethyl)-α-D-glucopyranoside]	48.21%				10 ± 0.4 mm	*59.54 ± 0.14%	*15 ± 0.2 mm		*17 ± 0.1 mm	17 ± 0.1 mm		
COc1ccc(C(=O)OC[C@H]2O[C@H](OC)[C@H](O)[C@@H](O)[C@@H]2O)cc1 [Compound 7, Methyl 6-O-(4-methoxybenzoyl)-α-D-glucopyranoside]			48.40 ± 0.22%	*12 ± 0.2 mm		35.38 ± 0.32%	9 ± 0.4 mm		10 ± 0.1 mm			
CC[C@H]1OC(=O)[C@H](C)[C@@H](O[C@H]2C[C@@](C)(OC)[C@@H](O)[C@H](C)O2)[C@H](C)[C@@H](O[C@@H]2O[C@H](C)C[C@H](N(C)C)[C@H]2O)[C@](C)(O)C[C@@H](C)CN(C)[C@H](C)[C@@H](O)[C@]1(C)O [Azithromycin, reference compound]		**17 ± 0.5 mm		**19 ± 0.6 mm	**19 ± 0.5 mm		**17 ± 0.4 mm		**18 ± 0.5 mm			
CO[C@H]1O[C@H](CO)[C@@H](O)[C@H](O)[C@H]1O [Compound 1, methyl α-D-glucopyranoside, reference compound]											did not show any antibacterial activity	
Methyl 2,3,4-tri-O-lauryl-6-O-(triphenylmethyl)-α-D-glucopyranoside [Compound 3]		*12 ± 0.3 mm	46.62%		10 ± 0.1 mm	41.30%		less toxic				did not show any inhibitory activity
